ChEMBL document CHEMBL4257556, “Novel 1,3,4-thiadiazole-chalcone hybrids containing catechol moiety: synthesis, antioxidant activity, cytotoxicity and DNA interaction studies” (Medchemcomm, 2018)
Each block holds one compound with its values, some of them ahead of it. The source made the active and inactive calls. The rule behind the calls is not given here.

Tests used:
[1] = Antioxidant activity assessed as DPPH free radical scavenging activity after 30 mins; format: functional
Outline: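 DPPH (0.05 mM in methanol) mixed with equal volume of compound (DMSO solution diluted in methanol), kept in dark at room temperature 30 min; absorbance at 517 nm, methanol control, ascorbic acid positive control. IC50 = concentration giving 50% of maximum scavenging; mean ± SD of independent triplicate experiments.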

HeLa [2] = assay: Cytotoxicity against human HeLa cells assessed as decrease in cell survival after 72 hrs by MTT assay; format: functional, cell-based
Outline: (§1)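 HeLa (2000/well), A549 and MRC-5 (5000/well) seeded 20 h before treatment; HL-60 (7000/well) 2 h before. Five concentrations (6.25–100 μM or 3.125–50 μM) from 5 mM DMSO stocks, final DMSO ≤1%, 72 h; survival by MTT. Cisplatin positive control; three independent experiments in triplicate.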

MRC5 [3] = assay: Cytotoxicity against human MRC5 cells assessed as decrease in cell survival after 72 hrs by MTT assay; format: cell-based; conditions: MRC5, 72 h; outline: as §1
A549 = assay: Cytotoxicity against human A549 cells assessed as decrease in cell survival after 72 hrs by MTT assay; format: functional, cell-based; conditions: A549, 72 h; outline: as §1
HL-60 = assay: Cytotoxicity against human HL60 cells assessed as decrease in cell survival after 72 hrs by MTT assay; format: functional, cell-based; conditions: HL-60, 72 h; outline: as §1
HeLa [4] = assay: Downregulation of miR-155 expression in human HeLa cells at 10 uM after 24 hrs by RT-qPCR method; format: functional, cell-based
HeLa [5] = assay: Downregulation of miR-133b expression in human HeLa cells at 10 uM after 24 hrs by RT-qPCR method; format: functional, cell-based
Calf thymus DNA [6] = assay: Binding affinity to calf thymus DNA after 90 mins by spectroscopic titration method; format: nucleic-acid assay; conditions: Bos taurus
Outline: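 Compound fixed at 40 μM titrated with CT-DNA (2.2–13 × 10–5 M) in 40 mM bicarbonate pH 8.4 after 90 min at 37 °C; absorbance at 259 nm per DNA level. Kb from slope/intercept ratio of [DNA]/(εa–εf) versus [DNA] plot; triplicate assays.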

Calf thymus DNA [7] = assay: Displacement of Hoechst 33258 from calf thymus DNA assessed as quenching constant by fluorescence spectrophotometric analysis; format: nucleic-acid assay; conditions: Bos taurus
Outline: (§2)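 CT-DNA 100 μM (per phosphate) in 40 mM bicarbonate pH 8.4 pretreated 20 min with Hoechst 33258 (28 μM final), then compound added stepwise. Excitation 350 nm, emission 390–550 nm, read at 444 nm, 10 nm slits; H–DNA as control. Quenching constant K by Stern–Volmer, I0/I versus r = [compound]/[DNA]; triplicate.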

MRC5 [8] = assay: Induction of DNA damage in human MRC5 cells assessed as formation of DNA breaks at 25 uM after 24 hrs by comet assay relative to control; format: functional
Outline: (§3)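 MRC-5 cells exposed 24 h to 3.125–25 μM compound; DNA damage scored as % tail DNA (tail intensity) by comet assay. PBS negative control; H2O2 50 μM 5 min in-gel positive control. Triplicate, repeated twice; mean ± SD.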

HeLa [9] = assay: Upregulation of MMP9 gene expression in human HeLa cells at 10 uM after 24 hrs by RT-qPCR method; format: functional, cell-based
HeLa [10] = assay: Cell cycle arrest in human HeLa cells assessed as accumulation at sub-G1 phase at IC50 and 2 times IC50 after 24 hrs by propidium iodide staining-based flow cytometric method; format: functional
Outline: (§4)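 HeLa cells treated 24 h at IC50 or 2×IC50 (from 72 h assay), fixed in 70% ethanol, stored at –20 °C ≥1 week, RNase A 30 min 37 °C, propidium iodide stained; flow cytometry, 10 000 gated events. Mean ± SD of three independent experiments; one-way ANOVA with Dunnett's post-test, p < 0.05.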

DNA [11] = assay: Induction of Escherichia coli pUC19 DNA cleavage after 90 mins by agarose gel electrophoresis method; format: nucleic-acid assay
Outline: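 Plasmid pUC19 (from E. coli XL1 blue; 460 ng, 12 nM) incubated with compound (0.05–0.4 mM; from 2 mM DMSO stock) in 20 μL 40 mM bicarbonate pH 8.4 at 37 °C for 90 min; 1% agarose gel in TAE at 80 V, ethidium bromide staining, UV at 312 nm; supercoiled/nicked/linear forms scored.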

HeLa [12] = assay: Downregulation of MMP2 gene expression in human HeLa cells at 10 uM after 24 hrs by RT-qPCR method; format: functional, cell-based
EA.hy 926 = assay: Antiangiogenic activity in human EAhy926 cells assessed as inhibition of tubular structures formation at IC20 after 20 hrs by inverted phase-contrast microscopic method; format: functional, cell-based
HeLa [13] = assay: Cell cycle arrest in human HeLa cells assessed as accumulation at sub-G1 phase at 2 times IC50 after 24 hrs in presence of caspase-9 inhibitor Z-LEHD-FMK by propidium iodide-staining based flow cytometric method; format: functional
Outline: (§5)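 HeLa cells pretreated 2 h with 40 μM peptide caspase inhibitor (Z-DEVD-FMK caspase-3, Z-IETD-FMK caspase-8 or Z-LEHD-FMK caspase-9), then exposed to 2×IC50 compound; subG1 fraction by propidium iodide flow cytometry, compared with samples lacking inhibitor.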

MRC5 [14] = assay: Induction of DNA damage in human MRC5 cells assessed as formation of DNA breaks after 24 hrs by comet assay; format: functional, cell-based; outline: as §3
Calf thymus DNA [15] = assay: Displacement of Hoechst 33258 from calf thymus DNA assessed as fluorescence intensity of compound-DNA complex at 22 uM by fluorescence spectrophotometric analysis relative to control; format: nucleic-acid assay; conditions: Bos taurus; outline: as §2
HeLa [16] = assay: Downregulation of VEGFA gene expression in human HeLa cells at 10 uM after 24 hrs by RT-qPCR method; format: functional, cell-based
Calf thymus DNA [17] = assay: Binding affinity to calf thymus DNA assessed as hyperchromism at 10 to 20 uM after 90 mins by UV/visible spectrophotometric analysis; format: nucleic-acid assay; conditions: Bos taurus
Outline: (§6)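 CT-DNA stock in 10 mM Tris-HCl pH 7.9 (A260/A280 1.89–2.01; concentration from ε260 6600 M–1 cm–1). Compound (10, 20 or 40 μM) plus CT-DNA (95 μM) in 40 mM bicarbonate pH 8.4, 37 °C 90 min; spectra 200–800 nm. Hyper/hypochromism at 259 nm from bound versus summed free compound and DNA extinction; triplicate.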

Calf thymus DNA [18] = assay: Binding affinity to calf thymus DNA at 10 to 40 uM after 90 mins by UV/visible spectrophotometric analysis; format: nucleic-acid assay; conditions: Bos taurus; outline: as §6
HeLa [19] = assay: Cell cycle arrest in human HeLa cells assessed as accumulation at G2/M phase at 2 times IC50 after 24 hrs by propidium iodide staining-based flow cytometric method; format: functional; outline: as §4
HeLa [20] = assay: Cell cycle arrest in human HeLa cells assessed as decrease in cell levels at G1 phase at 2 times IC50 after 24 hrs by propidium iodide staining-based flow cytometric method; format: functional; outline: as §4
HeLa [21] = assay: Downregulation of miR-21 expression in human HeLa cells at 10 uM after 24 hrs by RT-qPCR method; format: functional, cell-based
HeLa [22] = assay: Prooxidant activity in human HeLa cells assessed as increase in H2O2-induced reactive oxygen species at 10 uM preincubated for 24 hrs followed by H2O2 addition and measured after 30 mins by dichlorofluorescein dye-based flow cytometric method; format: functional, cell-based
Outline: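 HeLa cells pretreated 24 h with 10 μM compound, washed, loaded with 30 μM DCFH-DA in PBS 45 min at 37 °C. One portion read directly (endogenous ROS); other portion exposed to 10 mM H2O2 30 min at 37 °C. DCF green fluorescence by flow cytometry, 20 000 events per sample; mean ± SD of two independent experiments.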

HeLa [23] = assay: Cell cycle arrest in human HeLa cells assessed as accumulation at sub-G1 phase at 2 times IC50 after 24 hrs in presence of caspase-8 inhibitor Z-IETD-FMK by propidium iodide-staining based flow cytometric method; format: functional; outline: as §5
DNA [24] = assay: Reversal of Fe2+-induced Escherichia coli pUC19 DNA cleavage at 1:2 compound to Fe2+ mole ratio after 90 mins by agarose gel electrophoresis method; format: functional
Outline: (§7)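 Compound (4 μL of 2 mM) preincubated with FeSO4 (1 or 2 μL of 8 mM; compound:Fe 1:1 or 1:2) in bicarbonate buffer 60 min at 37 °C, then pUC19 added for another 90 min; products resolved on 1% agarose gel, ethidium bromide stained.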

HeLa [25] = assay: Downregulation of TIMP3 gene expression in human HeLa cells at 10 uM after 24 hrs by RT-qPCR method; format: functional, cell-based
DNA [26] = assay: Reversal of Fe2+-induced Escherichia coli pUC19 DNA cleavage at 1:1 compound to Fe2+ mole ratio after 90 mins by agarose gel electrophoresis method; format: functional; outline: as §7
HeLa [27] = assay: Upregulation of miR-206 expression in human HeLa cells at 10 uM after 24 hrs by RT-qPCR method; format: functional, cell-based
HeLa [28] = assay: Cell cycle arrest in human HeLa cells assessed as accumulation at sub-G1 phase at 2 times IC50 after 24 hrs in presence of caspase-3 inhibitor Z-DEVD-FMK by propidium iodide-staining based flow cytometric method; format: functional; outline: as §5

Structure (SMILES): O=C1O[C@H]([C@@H](O)CO)C(O)=C1O [ASCORBIC ACID]
- IC50 [1]: 20.2 µM

Structure (SMILES): O=C(Nc1nnc(-c2ccc(O)c(O)c2)s1)c1ccc(/C=C/C(=O)c2cccs2)cc1
- Activity (HeLa [4]): Active
- Activity (HeLa [5]): Active
- IC50 [1]: 11.1 µM
- Kb (Calf thymus DNA [6]): 1.01 ×10³ /M
- K (Calf thymus DNA [7]): 4.66
- Activity (MRC5 [8]): 25%
- Activity (HeLa [9]): Active
- Activity (HeLa [10]): Active
- Activity (DNA [11]): inactive
- Activity (HeLa [12]): Active
- inhibition (EA.hy 926): Active
- IC50 (HeLa [2]): 12.7 µM
- Activity (HeLa [13]): inactive
- Activity (MRC5 [14]): Dose-dependent effect
- Activity (Calf thymus DNA [15]): 51%
- IC50 (MRC5 [3]): 68.5 µM
- Activity (HeLa [16]): Active
- IC50 (A549): 47.9 µM
- Activity (Calf thymus DNA [17]): Active
- Activity (Calf thymus DNA [18]): Active
- Activity (HeLa [19]): Active
- Activity (HeLa [20]): Active
- Activity (HeLa [21]): Active
- Activity (HeLa [22]): inactive
- Activity (HeLa [23]): inactive
- Activity (DNA [24]): Active
- Activity (HeLa [25]): Active
- Activity (DNA [26]): Active
- IC50 (HL-60): 15.7 µM
- Activity (HeLa [27]): inactive
- Activity (HeLa [28]): inactive

Structure (SMILES): O=C(Nc1nnc(-c2ccc(O)c(O)c2)s1)c1ccc(/C=C/C(=O)c2cccc3cc4ccccc4cc23)cc1
- IC50 [1]: 13.5 µM
- IC50 (HeLa [2]): 11 µM
- IC50 (MRC5 [3]): 21.2 µM
- IC50 (A549): 23.2 µM
- IC50 (HL-60): 6.92 µM

The next lines start with results.

- IC50 [1]: 13.9 µM
Structure (SMILES): O=C(Nc1nnc(-c2ccc(O)c(O)c2)s1)c1ccc(C=CC(=O)c2ccccc2F)cc1
- IC50 (HeLa [2]): 11.1 µM
- IC50 (MRC5 [3]): 39.6 µM
- IC50 (A549): 46.9 µM
- IC50 (HL-60): 8.88 µM

- IC50 [1]: 14 µM
Structure (SMILES): O=C(/C=C/c1ccc(C(=O)Nc2nnc(-c3ccc(O)c(O)c3)s2)cc1)c1ccc([N+](=O)[O-])cc1
- IC50 (HeLa [2]): 54.8 µM
- IC50 (MRC5 [3]): 39.4 µM
- IC50 (A549): 128 µM
- IC50 (HL-60): 11.2 µM

- IC50 [1]: 11.7 µM
Structure (SMILES): Cc1ccccc1C(=O)C=Cc1ccc(C(=O)Nc2nnc(-c3ccc(O)c(O)c3)s2)cc1
- IC50 (HeLa [2]): 9.12 µM
- IC50 (MRC5 [3]): 18.6 µM
- IC50 (A549): 21.8 µM
- IC50 (HL-60): 7.62 µM
